Compound activity: PubChem, Johns Hopkins Ion Channel Center
In the library only some 3% were active in any assay of this set; here they are far more common.
Kir21 inh – inhibitors of mouse Kir2.1 inward-rectifier potassium channel. HEK293-Kir2.1, FluxOR thallium flux fluorescence; hits give low values. P35561. B-score at 10 µM. AID 1672. actives 0.85% (n = 310,000);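 active = fluorescence ratio B-score at or below minus 3 SD of library scores, with starting-brightness B-score within 2 SD, cut at about -4.2 in these data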;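 also: channel flux triggered by added potassium and thallium sulfate stimulus; B-score of peak minus minimum fluorescence over baseline after thallium stimulus; more negative B-score means stronger Kir2.1 block with less thallium influx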
TRPC6 act – mouse TRPC6 channel activation. Q61143. HEK293-TRPC6 membrane potential dye fluorescence; hits give high values. B-score at 10 µM. actives 0.13% (n = 310,000);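 active = B-score of the integrated fluorescence ratio above library mean plus 3 SD, and starting fluorescence ratio within library mean plus 5 SD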;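 also: higher score means more depolarization so channel activation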
TRPC6 inhibitor – mouse TRPC6 channel inhibition. B-score at 10 µM. actives 1.1% (n = 310,000). HEK293-TRPC6, membrane potential dye, ACh-evoked depolarization; hits give low values. AID 2553;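 active = B-score under library mean minus 3 SD, initial fluorescence not abnormally high, positive integrated signal ratio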;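 also: B-score derived from integrated fluorescence ratio over the kinetic read; more negative B-score means stronger inhibition of depolarization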
TRPC4 agonist – activators of mouse TRPC4 channel; Q9QUQ5; HEK293 TRPC4beta/mu-opioid, Fluo4 calcium fluorescence; hits give high values; B-score at 10 µM; actives 0.49% (n = 310,000); AID 2237;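 active = B-score above 5 SD of library B-scores, and initial fluorescence ratio not above library mean plus 5 SD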;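 also: positive B-score marks a calcium rise read as TRPC4 activation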
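system = HEK293 cells stably co-expressing mouse TRPC4beta and mu-opioid receptor | schedule = Fluo4 dye loading 45 min at room temperature, 110 s recording | measure = B-scored integrated calcium fluorescence ratio | signal = Fluo4 calcium-sensitive dye fluorescence, kinetic, 1 Hz baseline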
TRPC4 PAM – allosterically enhances the mouse TRPC4 cation channel; HEK293 TRPC4beta/mu-opioid, DAMGO EC20, Fluo-4 Ca2+ flux; hits give high values; B-score at 10 µM; actives 0.42% (n = 310,000); AID 2227;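 active = B-score of calcium response area above 5 SD of library B-scores, with initial fluorescence ratio within 5 SD of library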;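 also: B-score of integrated fluorescence ratio over time as area under calcium response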
TRPC4 block – inhibitors of mouse TRPC4 channel | actives 0.39% (n = 300,000) | HEK293 TRPC4beta/mu-opioid, DAMGO-evoked Fluo4 calcium flux; hits give low values | B-score at 10 µM | Q9QUQ5;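 active = B-score over 3 SD under the library average, no early fluorescence shift, positive overall ratio signal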
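Assay system: HEK293 cells with stable TRPC4beta plus mu-opioid receptor expression. Dosing: single dose. Measured by: Fluo4 Ca2+ flux fluorescence. Also added: DAMGO in two steps, submaximal then maximal. Read-out: B score from integrated Fluo4 fluorescence ratio.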
TRPC4 sel inh 2 – mouse TRPC4 off-target activity of TRPC6 inhibitors, second screen; shares compounds with TRPC6 inhibitor; actives 42% (n = 920); inhibition, % at 10 µM; HEK293 TRPC4/MOR, membrane potential dye fluorescence; channel activated by saturating DAMGO dose;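 active = compounds whose fluorescence signal differed from control wells by over 3 SD, either direction, in both duplicate plates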
TRPC4 spec – selectivity of TRPC6 inhibitors: effect on mouse TRPC4. HEK293 TRPC4/mu-opioid, membrane potential fluorescence. shares compounds with TRPC6 inhibitor. AID 2777. activity change, negative = inhibition, % at 10 µM. actives 61% (n = 920);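 active = rise or fall in signal beyond 3 SD of buffer-only wells in both replicate plates, either sign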;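 also: integrated kinetic ratio of fluorescence range over baseline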
HEK293 MPD ctr 2-1 – second check of TRPC6 inhibitor effects in parental HEK293 cells | parental HEK293 membrane potential dye fluorescence; maximal acetylcholine challenge after compound addition | actives 31% (n = 920) | signal change vs control, % at 10 µM | shares compounds with TRPC6 inhibitor;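 active = membrane potential signal moving either way by over 3 SD of the maximum-effect control, in both duplicate plates, meaning non-specific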
HEK293 MPD ctr-1 – parental HEK293 nonspecific activity of TRPC6 inhibitors | membrane potential signal change, % at 10 µM | parental HEK293 membrane potential dye fluorescence | actives 60% (n = 920) | shares compounds with TRPC6 inhibitor;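 active = membrane potential signal shifting up or down by more than 3 SD of buffer-only wells, on both duplicate plates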
HEK293 MPD ctr-2 – checks TRPC6 modulator effects in parental HEK293 cells | actives 51% (n = 2,400) | AID 488924 | membrane potential signal change, % at 10 µM | shares compounds with TRPC6 inhibitor | membrane potential dye fluorescence;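 active = membrane potential signal moves up or down beyond 5 SD from buffer-only wells, on both duplicate plates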
HEK293 MPD ctr 2-2 – second counter-screen for TRPC6 modulators: effect in parental HEK293 cells | shares compounds with TRPC6 inhibitor | membrane potential dye fluorescence; after compound, maximal acetylcholine stimulation | inhibition, % at 10 µM | actives 14% (n = 2,400) | AID 488926;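 active = membrane potential signal drops by more than 5 SD from the mean control signal, in both duplicate plates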;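 also: plate controls were acetylcholine ECmax control wells for no effect and buffer only wells for full effect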
TRPC4 ctr mod – mouse TRPC4 off-target activity of TRPC6 modulators; actives 69% (n = 2,400); percent change from control (negative = decrease, positive = increase), % at 10 µM; HEK293 TRPC4/mu-opioid, membrane potential fluorescence; shares compounds with TRPC6 inhibitor;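 active = membrane potential signal moved up or down beyond 5 SD of buffer control wells, in both duplicate plates, actives on both sides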;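 also: plate controls were assay buffer wells for no effect and DAMGO maximal-effect wells for full effect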
TRPC4/MOR inh 2 – mouse TRPC4 off-target activity of TRPC6 modulators, second screen; AID 488928; actives 55% (n = 2,400); HEK293 TRPC4/mu-opioid, membrane potential dye fluorescence; stimulated with maximal-effect DAMGO; shares compounds with TRPC6 inhibitor; inhibition, % at 10 µM;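 active = drop in membrane potential signal beyond 5 SD of the control wells in both duplicate plates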;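 also: TRPC4 counter screen for TRPC6 hits run under conditions tuned for TRPC6 not TRPC4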
TRPC6 inh conf – confirmation of mouse TRPC6 inhibitors. inhibition, % at 10 µM. AID 488960. actives 43% (n = 3,300). HEK293-TRPC6, membrane potential dye, ACh-evoked depolarization. shares compounds with TRPC6 inhibitor;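 active = fluorescence ratio falls more than 5 SD below the full-stimulation control mean, in both duplicate runs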;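 also: integrated fluorescence ratio of peak minus minimum over baseline after agonist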
TRPC6 act conf – confirmation of mouse TRPC6 activators. shares compounds with TRPC6 inhibitor. HEK293-TRPC6 membrane potential dye fluorescence, FDSS. activation, % at 10 µM. actives 11% (n = 2,800). AID 488961;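 active = ratio signal rise beyond 5 SD above unstimulated control wells' mean, seen in both duplicate runs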;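 also: plate controls were buffer EC0 wells for no effect and acetylcholine ECmax response for full effect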
Numbers without * were called inactive.

`O=C(OCCCN1CCCC1)C1(c2ccccc2)CCCC1` gave Kir21 inh -1.2, TRPC6 act inactive, TRPC6 inhibitor inactive, TRPC4 agonist inactive, TRPC4 PAM inactive and TRPC4 block inactive.
`N=c1sccn1CC(=O)Nc1cccc(Oc2ccccc2)c1` gave Kir21 inh -4.3*, TRPC6 act inactive, TRPC6 inhibitor -5.7*, TRPC4 agonist inactive, TRPC4 PAM inactive, TRPC4 block inactive, HEK293 MPD ctr-2 inactive, HEK293 MPD ctr 2-2 inactive, TRPC4 ctr mod inactive, TRPC4/MOR inh 2 82%*, TRPC6 inh conf 52%* and TRPC6 act conf inactive.
`Cc1ccc2nc3c(c(N)c2c1)CCN3C` gave Kir21 inh -0.42, TRPC6 act inactive, TRPC6 inhibitor -7.1*, TRPC4 agonist inactive, TRPC4 PAM inactive, TRPC4 block -7*, TRPC4 sel inh 2 51%*, TRPC4 spec -27%*, HEK293 MPD ctr 2-1 13%*, HEK293 MPD ctr-1 -460%*, TRPC6 inh conf 58%* and TRPC6 act conf inactive.
`CCOC(=O)C1(CCc2ccccc2)CCN(C(=O)CN2C(=O)CSC2=O)CC1` gave Kir21 inh -1.6, TRPC6 act inactive, TRPC6 inhibitor inactive, TRPC4 agonist inactive, TRPC4 PAM inactive and TRPC4 block inactive.
`NC(=O)c1cc(N=Nc2c(N)[nH]n(-c3c(Cl)cc(Cl)cc3Cl)c2=O)ccc1Cl` gave Kir21 inh -2.8, TRPC6 act inactive, TRPC6 inhibitor inactive, TRPC4 agonist inactive, TRPC4 PAM inactive and TRPC4 block inactive.
COc1ccccc1-n1c(-c2ccccc2)c[nH]c1=S was read as Kir21 inh -0.71, TRPC6 act inactive, TRPC6 inhibitor inactive, TRPC4 agonist inactive, TRPC4 PAM inactive and TRPC4 block inactive.
Cc1ccc(Cn2c(SCCN3CCCCC3)nc3c2c(=O)[nH]c(=O)n3C)cc1 was read as Kir21 inh -0.2, TRPC6 act inactive, TRPC6 inhibitor inactive, TRPC4 agonist inactive, TRPC4 PAM inactive and TRPC4 block inactive.
Screening O=c1[nH]c(=S)[nH]c2c1CN(Cc1ccc(F)cc1)CC2 returned Kir21 inh 0.98, TRPC6 act inactive, TRPC6 inhibitor inactive, TRPC4 agonist inactive, TRPC4 PAM inactive and TRPC4 block inactive.
Screening CCCSc1cc(N2CCOCC2)nc(-c2ccccc2Cl)n1 returned Kir21 inh -0.91, TRPC6 act inactive, TRPC6 inhibitor inactive, TRPC4 agonist inactive, TRPC4 PAM inactive and TRPC4 block inactive.
For CCCN(CCC)S(=O)(=O)c1ccc(C(=O)NCc2n[nH]c(=S)n2-c2ccc(Cl)c(Cl)c2)cc1 the results were Kir21 inh 1.2, TRPC6 act inactive, TRPC6 inhibitor inactive, TRPC4 agonist inactive, TRPC4 PAM inactive and TRPC4 block inactive.
For Cc1oc(-c2ccc(Cl)cc2)nc1CN1CCCC(C(=O)NCc2ccco2)C1 (stereo not drawn) the results were Kir21 inh -0.66, TRPC6 act 16*, TRPC6 inhibitor -6.7*, TRPC4 agonist inactive, TRPC4 PAM inactive, TRPC4 block inactive, HEK293 MPD ctr-2 114%*, HEK293 MPD ctr 2-2 inactive, TRPC4 ctr mod 20%*, TRPC4/MOR inh 2 51%*, TRPC6 inh conf 47%* and TRPC6 act conf 92%*.
`CN(C)c1ccc(C2CC(=O)C=C(Nc3ccccc3N)C2)cc1` (stereo not drawn) gave Kir21 inh -0.06, TRPC6 act inactive, TRPC6 inhibitor inactive, TRPC4 agonist inactive, TRPC4 PAM inactive and TRPC4 block inactive.
CCc1ccc(NC(=O)Cn2nnc(C(=O)NCc3ccco3)c2N)cc1 was read as Kir21 inh 0.08, TRPC6 act inactive, TRPC6 inhibitor inactive, TRPC4 agonist inactive, TRPC4 PAM inactive and TRPC4 block inactive.
`COc1ccc(C(OCC(O)CN2CCC(O)CC2)c2ccc(OC)cc2)cc1` (stereo not drawn) gave Kir21 inh -1.6, TRPC6 act inactive, TRPC6 inhibitor inactive, TRPC4 agonist inactive, TRPC4 PAM inactive and TRPC4 block inactive.
Cc1cc(C)n(-c2nc(NCCCN(C)C)c3c4c(sc3n2)COC(C)(C)C4)n1 was read as Kir21 inh -0.32, TRPC6 act inactive, TRPC6 inhibitor -7.6*, TRPC4 agonist inactive, TRPC4 PAM inactive, TRPC4 block inactive, TRPC4 sel inh 2 inactive, TRPC4 spec -11%*, HEK293 MPD ctr 2-1 inactive, HEK293 MPD ctr-1 -188%*, TRPC6 inh conf inactive and TRPC6 act conf inactive.
